Activity calls are given as the source filed them. The rule behind the calls is not given here.
Key:
[1] = target: T1, 72 kDa type IV collagenase (Homo sapiens, UniProt P08253); assay: Inhibition of recombinant human MMP2 at 10 uM using thiopeptide as substrate preincubated for 30 mins followed by substrate addition and measured every min for 20 mins by colorimetric assay relative to control
In short: (§1)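 Colorimetric kit assay: human recombinant enzyme plus inhibitor in assay buffer for 30 min at 37 °C, then chromogenic MMP substrate added; A412 recorded each minute over 20 min. Enzyme-free blanks and inhibitor-free controls included.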
Target sequence in this assay (P08253 110-660 limits assumed): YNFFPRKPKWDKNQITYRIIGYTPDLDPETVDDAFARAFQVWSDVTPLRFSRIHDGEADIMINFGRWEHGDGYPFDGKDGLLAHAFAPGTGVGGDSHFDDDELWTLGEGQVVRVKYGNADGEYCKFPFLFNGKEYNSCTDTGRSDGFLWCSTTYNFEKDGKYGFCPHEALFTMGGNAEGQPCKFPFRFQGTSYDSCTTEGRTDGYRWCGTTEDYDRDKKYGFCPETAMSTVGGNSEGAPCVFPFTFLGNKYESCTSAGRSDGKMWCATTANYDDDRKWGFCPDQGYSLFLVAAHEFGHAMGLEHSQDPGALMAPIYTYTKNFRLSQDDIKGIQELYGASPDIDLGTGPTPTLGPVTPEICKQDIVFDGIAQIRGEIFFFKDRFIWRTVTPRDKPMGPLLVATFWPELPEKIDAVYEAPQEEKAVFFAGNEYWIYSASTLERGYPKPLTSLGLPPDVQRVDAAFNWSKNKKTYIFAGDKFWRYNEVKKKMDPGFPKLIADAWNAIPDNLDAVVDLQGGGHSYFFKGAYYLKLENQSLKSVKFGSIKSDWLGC

[2] = target: T2, Matrix metalloproteinase-9 (Homo sapiens, UniProt P14780); assay: Inhibition of recombinant human MMP9 using thiopeptide as substrate preincubated for 30 mins followed by substrate addition and measured every min for 20 mins by colorimetric assay
T2 sequence (P14780 whole entry): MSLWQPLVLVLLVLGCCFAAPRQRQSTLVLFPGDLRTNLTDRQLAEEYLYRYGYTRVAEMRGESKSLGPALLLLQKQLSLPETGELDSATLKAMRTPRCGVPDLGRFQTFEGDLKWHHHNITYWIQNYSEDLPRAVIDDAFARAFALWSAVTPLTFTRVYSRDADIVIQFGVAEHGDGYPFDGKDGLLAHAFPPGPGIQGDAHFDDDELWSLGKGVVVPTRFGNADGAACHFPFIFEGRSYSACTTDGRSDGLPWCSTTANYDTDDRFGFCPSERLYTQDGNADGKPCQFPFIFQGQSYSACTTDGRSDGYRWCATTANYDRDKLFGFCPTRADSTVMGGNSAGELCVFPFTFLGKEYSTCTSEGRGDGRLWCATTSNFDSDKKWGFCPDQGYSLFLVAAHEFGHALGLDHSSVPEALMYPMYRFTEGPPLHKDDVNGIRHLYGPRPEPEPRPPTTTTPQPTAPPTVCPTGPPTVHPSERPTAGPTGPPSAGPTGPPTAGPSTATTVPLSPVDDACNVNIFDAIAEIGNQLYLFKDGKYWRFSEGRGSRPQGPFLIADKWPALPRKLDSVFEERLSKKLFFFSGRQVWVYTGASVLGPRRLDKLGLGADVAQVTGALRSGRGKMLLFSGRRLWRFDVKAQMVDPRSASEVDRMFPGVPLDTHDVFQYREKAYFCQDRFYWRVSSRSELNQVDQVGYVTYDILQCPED

[3] = target: T1, 72 kDa type IV collagenase; assay: Inhibition of recombinant human MMP2 using thiopeptide as substrate preincubated for 30 mins followed by substrate addition and measured every mins for 20 min by colorimetric assay
Target sequence in this assay (P08253 whole entry): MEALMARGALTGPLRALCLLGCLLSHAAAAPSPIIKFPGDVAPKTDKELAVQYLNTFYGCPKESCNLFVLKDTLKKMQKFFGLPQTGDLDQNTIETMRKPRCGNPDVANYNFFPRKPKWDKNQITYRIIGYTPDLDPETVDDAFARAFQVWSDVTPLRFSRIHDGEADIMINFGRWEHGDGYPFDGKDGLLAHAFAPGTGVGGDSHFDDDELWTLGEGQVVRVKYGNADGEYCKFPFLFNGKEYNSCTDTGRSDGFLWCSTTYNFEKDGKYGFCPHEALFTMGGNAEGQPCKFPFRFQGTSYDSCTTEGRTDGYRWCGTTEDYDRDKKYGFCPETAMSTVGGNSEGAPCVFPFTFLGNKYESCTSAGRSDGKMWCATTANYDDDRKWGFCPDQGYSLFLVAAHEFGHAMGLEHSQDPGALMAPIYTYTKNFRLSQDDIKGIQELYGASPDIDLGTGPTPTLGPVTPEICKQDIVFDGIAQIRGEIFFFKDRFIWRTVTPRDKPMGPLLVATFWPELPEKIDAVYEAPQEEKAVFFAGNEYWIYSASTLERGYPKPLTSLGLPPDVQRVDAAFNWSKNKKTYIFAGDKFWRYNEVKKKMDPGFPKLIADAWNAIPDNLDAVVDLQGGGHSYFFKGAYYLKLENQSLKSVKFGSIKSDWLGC

[4] = target: T2, Matrix metalloproteinase-9; assay: Inhibition of recombinant human MMP9 at 10 uM using thiopeptide as substrate preincubated for 30 mins followed by substrate addition and measured every min for 20 mins by colorimetric assay relative to control; in short: as §1
KG-1 = assay: Antiproliferative activity against human KG1 cells assessed as reduction in cell viability incubated for 48 hrs by MTT assay; format: functional, cell-based; conditions: KG-1, 48 h
In short: (§2)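 Cells grown in RPMI1640 with 10% FBS at 37°C, 5% CO2; seeded at 4000-5000 cells/well for 8 h, then exposed to a range of compound concentrations for 48 h. MTT added for 4 h, formazan dissolved in DMSO, absorbance at 570 nm; IC50 calculated from inhibition ratios.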

A549 [5] = assay: Antiproliferative activity against human A549 cells assessed as reduction in cell viability incubated for 48 hrs by MTT assay; format: functional, cell-based; conditions: A549, 48 h; in short: as §2
HL-60 = assay: Antiproliferative activity against human HL60 cells assessed as reduction in cell viability incubated for 48 hrs by MTT assay; format: functional, cell-based; conditions: HL-60, 48 h; in short: as §2
HUVEC = assay: Cytotoxicity against HUVEC assessed as reduction in cell viability incubated for 48 hrs by MTT assay; format: cell-based; conditions: Homo sapiens; in short: as §2
MCF7 = assay: Antiproliferative activity against human MCF7 cells assessed as reduction in cell viability incubated for 48 hrs by MTT assay; format: functional, cell-based; conditions: MCF7, 48 h; in short: as §2
PC-3 = assay: Antiproliferative activity against human PC3 cells assessed as reduction in cell viability incubated for 48 hrs by MTT assay; format: functional, cell-based; conditions: PC-3, 48 h; in short: as §2
K562 = assay: Antiproliferative activity against human K562 cells assessed as reduction in cell viability incubated for 48 hrs by MTT assay; format: functional, cell-based; conditions: K562, 48 h; in short: as §2
A549 [6] = assay: Inhibition of cell invasion in human A549 cells at 1 to 10 uM incubated for 24 hrs by crystal violet staining based matrigel migration assay; format: functional
In short: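 As the migration setup but membrane precoated with matrigel (1:10 diluted) for 2 h at 37°C: A549 pretreated 24 h at 1, 5, 10 µM, 30,000 cells in serum-free medium above, 10% FBS below, 24 h, then fixing, 0.1% crystal violet staining and counting. Three repeats, mean ± SEM.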

| Compound | inhibition [1] | IC50 [2] | IC50 [3] | inhibition [4] | IC50 (KG-1) | IC50 (A549 [5]) | IC50 (HL-60) | IC50 (HUVEC) | IC50 (MCF7) | IC50 (PC-3) | IC50 (K562) | inhibition (A549 [6]) |
| --- | --- | --- | --- | --- | --- | --- | --- | --- | --- | --- | --- | --- |
| O=C(CCCCCCNCc1ccc(O)c2ncccc12)Nc1ccccc1 | 53.8% | > 10 µM | > 10 µM | 28.8% |  |  |  |  |  |  |  |  |
| O=C(CCCNCc1ccc(O)c2ncccc12)Nc1ccccc1 | 54.5% | 5.1 µM | 5.7 µM | 83.9% |  |  |  |  |  |  |  |  |
| CN(CCCC(=O)Nc1ccc(O)c2ncccc12)c1ccccc1 |  | > 10 µM | > 10 µM |  |  |  |  |  |  |  |  |  |
| Cc1nc2ccccc2n1CCCCC(=O)Nc1ccc(O)c2ncccc12 |  | > 10 µM | > 10 µM |  |  |  |  |  |  |  |  |  |
| Cc1[nH]c2ccccc2c1CCNC(=O)CCNCc1cc(Cl)c2cccnc2c1O |  | > 10 µM | > 10 µM | 73.9% |  |  |  |  |  |  |  |  |
| Cc1nc2ccccc2n1CCC(=O)Nc1ccc(O)c2ncccc12 |  | > 10 µM | > 10 µM |  |  |  |  |  |  |  |  |  |
| Cc1[nH]c2ccccc2c1CCNC(=O)CCNCc1ccc(O)c2ncccc12 | 49.8% | > 10 µM | > 10 µM | 11.3% |  |  |  |  |  |  |  |  |
| O=C(CCN1C(=O)c2ccccc2S1(=O)=O)Nc1ccc(O)c2ncccc12 |  | > 10 µM | > 10 µM |  |  |  |  |  |  |  |  |  |
| O=C(CCCCN1C(=O)c2ccccc2S1(=O)=O)Nc1ccc(O)c2ncccc12 |  | > 10 µM | > 10 µM |  |  |  |  |  |  |  |  |  |
| Cc1[nH]c2ccccc2c1CCNC(=O)CCCNCc1ccc(O)c2ncccc12 | 44.8% | > 10 µM | > 10 µM | 12.3% |  |  |  |  |  |  |  |  |
| O=C(CCNCc1cc(Cl)c2cccnc2c1O)Nc1ccccc1 | 100% | 3.5 µM | 3.3 µM | 98.9% | 1.1 µM | 9.7 µM | 1.3 µM | > 50 µM | 13 µM | 1.9 µM | 1.7 µM |  |
| O=C(CCCCNCc1ccc(O)c2ncccc12)Nc1ccccc1 |  | > 10 µM | > 10 µM | 36.5% |  |  |  |  |  |  |  |  |
| O=C(CCCCCN1C(=O)c2ccccc2S1(=O)=O)Nc1ccc(O)c2ncccc12 |  | > 10 µM | > 10 µM | 24.3% |  |  |  |  |  |  |  |  |
| CC1(C)SCCN(S(=O)(=O)c2ccc(Oc3ccncc3)cc2)[C@H]1C(=O)NO [PRINOMASTAT] |  |  |  |  | > 500 µM | > 500 µM | > 500 µM | > 500 µM | > 500 µM | > 500 µM | > 500 µM | Active |
| O=C(CCCNCc1cc(Cl)c2cccnc2c1O)Nc1ccccc1 | 100% | 3.2 µM | 3.8 µM | 100% | 1.6 µM | 17 µM | 1.9 µM | > 50 µM | 9 µM | 7.7 µM | 1.9 µM |  |
